Activity calls are given as the source filed them. Peptide text beside a SMILES is read from it. * marks the point of attachment. Cbz = O=C(OCc1ccccc1)*; OBn = c1ccc(CO*)cc1; OtBu = CC(C)(C)O*; tBu = CC(C)(C)*

A word on the half-life: it is the time needed for the level to fall by half in the phase considered. Low readings indicate rapid decline, high ones slow decline.

The test system of data set [1] is U-251. Description: Cytotoxicity against human U251 cells assessed as reduction of clonogenicity at 10 uM after 1 to 2 weeks by crystal violet staining. Format: functional, cell-based. The method in brief:
(§1)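 Clonogenic survival: 1000 cells plated per well, then grown with or without peptide for 1–2 weeks before colonies were scored. Peptide stock was 25 mM in DMSO.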

Data set [2] concerns HEK-293T. Description: Cytotoxicity against human 293T cells assessed as reduction of clonogenicity at 10 uM after 1 to 2 weeks by crystal violet staining. The data set is classed as cell-based. An outline of the steps: as §1
Data set [3] concerns HL-60. Description: Cytotoxicity against human HL60 cells assessed as cell viability at 1 to 100 uM after 24 hrs by MTT assay. Format: functional, cell-based. An outline of the steps:
(§2)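 Cells exposed to peptide at a range of concentrations for 24 h, with DMSO as negative control. Tetrazolium (MTS-type) viability reagent added, then 1–2 h at 37 °C. Read-out is OD at 490 nm. Run in triplicate; significance by Student's t-test against untreated and DMSO-treated cells. Peptide stock was 25 mM in DMSO, stored at −20 °C.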
On the technique in general: Tetrazolium dyes change colour on reduction, which living cells bring about.

Data set [4] relates to NALM-6. Put plainly: Cytotoxicity against human NALM6 cells assessed as cell viability at 1 to 100 uM after 24 hrs by MTT assay. The data set is classed as functional, cell-based. An outline of the steps:
as §2

For data set [5], the system named is HEL. Description: Cytotoxicity against human HEL cells assessed as cell viability at 1 to 100 uM after 24 hrs by MTT assay. Format: functional, cell-based. An outline of the steps: as §2
Data set [6] has as its system HL-60. Put plainly: Cytotoxicity against human HL60 cells assessed as cell viability after 24 hrs by MTT assay. The data set is classed as functional, cell-based. The method in brief: as §2
The test system of data set [7] is HUVEC. Put plainly: Cytotoxicity against human HUVEC cells assessed as cell viability after 24 hrs by MTT assay. The data set is classed as cell-based. An outline of the steps:
as §2

A short description of data set [8]: Chemical stability of the compound in DMSO after 7 days. The conditions noted are these: 168 h. Format: physicochemical. The method in brief:
(§3)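 Peptide kept in organic solvent (DMSO, CDCl₃ or MeOH) and watched for decomposition, read at 12 h and at 7 days.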

Data set [9] in a line: Chemical stability of the compound in CDCl3 after 7 days. Format: physicochemical. The note with it: 168 h. An outline of the steps:
as §3

Data set [10] is described as follows: Chemical stability of the compound in MeOH after 7 days. The data set is classed as physicochemical. The conditions noted are these: 168 h. An outline of the steps:
as §3

A short description of data set [11]: Half life in human plasma. The data set is classed as ADME, cell-free.
Data set [12] concerns HL-60. Description: Cytotoxicity against human HL60 cells assessed as cell viability at 50 uM after 24 hrs by MTT assay. The data set is classed as functional, cell-based. The method in brief: as §2
In data set [13] the test system is NALM-6. Description: Cytotoxicity against human NALM6 cells assessed as cell viability at 50 uM after 24 hrs by MTT assay. The data set is classed as functional, cell-based. An outline of the steps:
as §2

For data set [14], the system named is HEL. Put plainly: Cytotoxicity against human HEL cells assessed as cell viability at 50 uM after 24 hrs by MTT assay. The data set is classed as functional, cell-based. An outline of the steps:
as §2

Data set [15] in a line: Chemical stability of the compound in DMSO after 12 hrs. The data set is classed as physicochemical. The method in brief:
as §3

A short description of data set [16]: Chemical stability of the compound in CDCl3 after 12 hrs. Format: physicochemical. An outline of the steps: as §3
The nature of data set [17]: Chemical stability of the compound in MeOH after 12 hrs. The data set is classed as physicochemical. The method in brief: as §3

Consider `CC(=O)N[C@@H](COC(C)(C)C)C(=O)N[C@@H](CC(=O)OC(C)(C)C)C(=O)N[C@@H](CCCCNC(=O)OCc1ccccc1)C(=O)N1CCC[C@H]1C(=O)OCc1ccccc1` (Ac-S(tBu)D(OtBu)K(Cbz)P-OBn), for which the outcome in [1], in data set [3], in [4] and in data set [5] was Active. Moreover, the Activity result in [2] was “Toxic”; in data set [6], “Dose-dependent effect”; in data set [7], “Dose-dependent effect”. Further, the Stability entry in [8], in data set [9] and in [10] was “Stable” each time.
As for `CC(=O)N[C@@H](CO)C(=O)N[C@@H](CC(=O)O)C(=O)N[C@@H](CCCCN)C(=O)N1CCC[C@H]1C(=O)O` [GORALATIDE] (Ac-SDKP-OH), the half-life in data set [11] came to 4.5 min. In addition, the inhibition entry in data set [12], in data set [13] and in data set [14] was “inactive” each time. Moreover, the Stability entry in data set [15], in [16] and in data set [17] was “Unstable” throughout.

Values taken from ChEMBL document CHEMBL3593217, “Synthesis and bioactivity of a Goralatide analog with antileukemic activity” (Bioorg Med Chem, 2015).
